Bioassay records (PubChem)
NadD inh = NadD (S. aureus) enzyme inhibition; purified NadD enzyme, colorimetric absorbance read-out; inhibition, % at 20 µM; 360,000 tested, 0.78% active; in the data active = inhibition above about 26%
UCH37 DUB inh = blocks the human deubiquitinase UCH37. Q9Y5K5. purified proteasome/UCH37, Ub-AMC cleavage fluorescence. inhibition, % (no concentration beside the values). 330,000 tested, 0.33% active. AID 588478;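 active = mean inhibition over replicate wells above about 20%, limit read from the data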;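 also: 0% = compound-free wells with enzyme and 100% = wells lacking proteasome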
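Schedule: 30 min plus 25 min, room temperature / Material: human UCH37 within purified proteasomes / Technique: AMC fluorescence intensity at 355/460 nm / Buffer or medium: pH 7.4 Tris-HCl (50 mM) with ovalbumin, ATP-MgCl2, DTT / Controls: wells without proteasome as full block, compound-free enzyme plus substrate as uninhibited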
GRIN3A LBD mod = modulates the human NR3A ligand-binding domain; NR3A LBD differential scanning fluorimetry, Tm shift; 0% = protein alone, 100% = glycine-bound protein; Tm shift relative to glycine control, % at 25 µM; 340,000 tested, 2.5% active; AID 1259313;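 active = melting temperature shift of at least 10% of the positive control shift, at one fixed dose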
SENP1 FRET inh = SENP1 (human) catalytic domain inhibition; recombinant SENP1 catalytic domain, CyPet-SUMO1-YPet FRET cleavage; inhibition, % at 10 µM; 360,000 tested, 0.21% active; Q9P0U3;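 active = inhibition at least 30% at 10 µM, raw YFP signal under a set limit, fluorescence ratio 0.5 to 1.5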;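 also: 0% = enzyme with DMSO and 100% = no enzyme wells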
Target sequence (Q9P0U3 419-644 limits assumed): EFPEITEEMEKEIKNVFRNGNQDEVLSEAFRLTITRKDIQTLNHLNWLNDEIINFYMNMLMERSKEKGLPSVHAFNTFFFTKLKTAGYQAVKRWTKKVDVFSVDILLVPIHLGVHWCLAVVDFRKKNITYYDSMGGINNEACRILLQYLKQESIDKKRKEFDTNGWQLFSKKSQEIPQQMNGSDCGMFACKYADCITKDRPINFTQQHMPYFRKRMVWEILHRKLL
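System: Recombinant human SENP1 catalytic domain, His6-tagged | Incubation: Enzyme reaction for 50 min at room temperature, dark | Medium: Tris pH 8 with BME, BSA, NP40 and catalase | Also added: 25 nM SUMO1 FRET substrate | Compound: 10 µM single point, 0.5% DMSO | Measured by: FRET fluorescence in CFP and YFP emission channels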
ATG4B inh = inhibitors of human ATG4B cysteine protease | Q9Y4P1 | 340,000 tested, 0.51% active | inhibition, % at 8.33 µM | ATG4B cleavage of LC3-PLA2, NBD-HPC fluorescence, 1 h; in the data active = inhibition above about 40%
Target sequence (Q9Y4P1 whole entry, looked up): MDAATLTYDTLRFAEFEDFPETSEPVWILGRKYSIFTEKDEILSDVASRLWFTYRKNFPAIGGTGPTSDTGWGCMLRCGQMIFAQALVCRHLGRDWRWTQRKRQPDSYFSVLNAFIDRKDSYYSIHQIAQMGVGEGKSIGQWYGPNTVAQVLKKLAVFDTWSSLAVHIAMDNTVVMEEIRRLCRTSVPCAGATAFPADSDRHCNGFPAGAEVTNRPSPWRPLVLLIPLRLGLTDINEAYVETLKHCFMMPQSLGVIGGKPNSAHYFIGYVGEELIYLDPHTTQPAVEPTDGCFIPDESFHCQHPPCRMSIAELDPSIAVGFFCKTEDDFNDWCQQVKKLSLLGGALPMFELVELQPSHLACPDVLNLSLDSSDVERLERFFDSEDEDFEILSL
SENP1 conf = confirmation of human SENP1 SUMO protease inhibitors; inhibition, % at 10 µM; 520 tested, 34% active; AID 651678; shares compounds with SENP1 FRET inh; recombinant SENP1, CyPet-SUMO1-YPet FRET cleavage; in the data active = inhibition mostly above about 35%, no sharp cut-off; inactive = mostly below about 32%;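 also: 0% = enzyme with DMSO and 100% = no enzyme control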
SENP1 kinetic = confirmation of human SENP1 SUMO protease inhibitors, kinetic. shares compounds with SENP1 FRET inh. recombinant SENP1, CyPet-SUMO1-YPet FRET kinetic cleavage. inhibition, % at 10 µM. 520 tested, 26% active; in the data active = inhibition mostly above about 32%, no sharp cut-off; inactive = mostly below about 29%;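 also: 0% = DMSO with enzyme and 100% = no enzyme substrate only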
Numbers without * were called inactive; . = not tested or not shown. Sampled rows, rich in hits. Any-hit rate of the full collection: about 3.6%.

SMILES	NadD inh	UCH37 DUB inh	GRIN3A LBD mod	SENP1 FRET inh	ATG4B inh	SENP1 conf	SENP1 kinetic
COc1ccc(-c2ccc3c(c2)S(=O)(=O)c2cccc(C(=O)NCCOc4ccccc4)c2C3=O)cc1OC	11	3	0	59*	-1	68*	49*
Cc1nc2cc(NCc3ccc(Cl)cc3)ccc2n1C	-3	-2	-1	31*	3	18	14
COc1ccc(CNc2nc3ccccc3n2C)c(OC)c1	-2	5	1	2	-10	.	.
CC(=NOCC(=O)OC(C)C(=O)Nc1ccc(C(N)=O)cc1)c1ccc2c(c1)OCO2 (configuration not stated)	.	0	.	.	.	.	.
COc1cc(/C=C2\SC(=S)N(N3CCOCC3)C2=O)ccc1O	-2	.	1	53*	-5	15	11
COc1ccc(/C=N/N2C(=O)CSC2=S)cc1Br	8	.	-5	40*	1	46*	31*
O=C(NN=C/C(Br)=C\c1ccccc1)c1cccs1	.	2	.	.	.	.	.
COc1ccc(C(=O)CCC(=O)Nc2cccc(Cl)c2)cc1	-6	2	0	4	7	.	.
Cc1ccc(-c2csc(N)n2)s1	7	5	-2	-9	-6	.	.
COc1cc(OC)c(OC)cc1C=NN(C)c1ccccc1	.	1	.	.	.	.	.
CCCNc1nc2ccccc2n2c(C)nnc12	-9	1	1	31*	0	5	10
COc1ccc(OCC(O)Cn2cnc(-c3ccc(Br)cc3)c2)cc1 (configuration not stated)	-11	2	-10	0	-20	.	.
CC1(C)CC(=O)C=C(c2ccc(-c3ccc4[nH]ccc4c3)cc2)C1=O	-4	.	.	29*	.	25	12
CN(C)S(=O)(=O)c1cccc(NC(=O)COC(=O)c2ccc3ccccc3n2)c1	1	-1	4	7	-11	.	.
Cc1ccc2cc(/C=C(\C#N)C(N)=O)c(N3CCCCC3)nc2c1	3	6	1	75*	-6	50*	39*
CN(C)C(=O)CSc1ccc(S(=O)(=O)N2CCCC2)cn1	-3	0	1	39*	10	44*	42*
Cc1ccccc1C=NNc1ccnc2cc(Cl)ccc12	.	-10	.	.	.	.	.
O=C(C[n+]1cc(Br)cc2ccccc21)c1ccc(Cl)cc1	0	-2	-5	44*	7	9	6
COc1cc(C=Nn2cc(-c3ccccc3)[nH]c2=S)cc(OC)c1O	.	4	.	.	.	.	.
O=C(NCCCNCc1ccccc1)C(=NO)c1ccccc1	.	1	.	.	.	.	.
CCOC(=O)Nc1cc(C(=O)OC)cc(C(=O)OC)c1	-1	2	2	2	-3	.	.
O=C(Nc1cccnc1)Nc1cccc([N+](=O)[O-])c1	-2	1	7	1	-4	.	.
Cc1ccc(C(=O)CCC(=O)OCC(=O)Nc2ccccc2SCC#N)cc1	-6	5	0	46*	-41	15	15
Cc1nn(CCC(=O)O)c2nc(-c3cccnc3)cc(C(F)(F)F)c12	1	-67	-2	-2	-8	.	.
O=C(Cc1ccc(Cl)cc1)NN=Cc1ccncc1	.	0	.	.	.	.	.
SMILES	NadD inh	UCH37 DUB inh	GRIN3A LBD mod	SENP1 FRET inh	ATG4B inh	SENP1 conf	SENP1 kinetic
Cc1cc(C)c2cc(C#N)c(SCC(=O)NCc3ccco3)nc2c1	18	-5	-1	41*	-6	3	16
CC(C)C(=O)Nc1nnc(COc2ccc(Cl)cc2)s1	-4	6	1	46*	-3	-7	-7
Cc1cc(C(=O)NN=Cc2ccc(-c3cccc(Cl)c3Cl)o2)n[nH]1	.	-9	.	.	.	.	.
Nc1c2c(nc3cccc(Cl)c13)N(c1ccccc1)CC2	-4	-21	-12	55*	6	-12	-3
COc1c(O)cccc1[C@H](O)C1CCN(CCc2ccc(F)cc2)CC1	-6	4	-3	30*	-4	5	11
CN1CCN(C=Nc2sc3c(c2C#N)CCCCC3)CC1	.	-2	.	.	.	.	.
COC(=O)C1=C(C)N(Cc2ccco2)C(=O)/C1=C\c1ccc(N(C)C)cc1	-3	3	1	46*	-2	23	17
O=C(CSc1nnc(NC(=O)c2c(F)cccc2F)s1)Nc1ccc(F)cc1	2	-1	1	2	-7	.	.
Cc1ccc(-c2nc3ncccn3c2Nc2ccc3c(c2)OCO3)o1	5	6	2	43*	-10	19	13
O=CN1Cc2[nH]c3ccccc3c2N(c2ccc(Cl)cc2)C1=O	4	5	-1	31*	-1	-9	29
Cc1ccc2cc3c(N)c(C(=O)N4CCOCC4)sc3nc2c1	1	10	-17	47*	-14	40*	28
Nc1ccc2c(c1)C(=O)N(CC1CCCO1)C2=O (configuration not stated)	5	1	1	62*	-3	65*	48*
Cc1cnc(C(=O)Nc2ccccc2-c2ccc(C)o2)cn1	-1	-7	0	40*	-10	-12	-2
O=C(Cc1n[nH]c(=O)[nH]c1=O)N/N=C/c1c(O)ccc2ccccc12	0	.	0	39*	-7	-18	21
Cc1cccc(CSC(Nc2ccc(F)cc2)=C(C#N)C#N)c1	-1	2	6	-1	11	.	.
CC1=Nc2ccccc2N=C(N)C1c1ccccc1 (configuration not stated)	1	-1	-3	36*	2	12	9
Cc1ccc(NC(=O)CSc2ccc(C(N)=O)cc2[N+](=O)[O-])cc1C	1	5	6	0	-5	.	.
O=C(NNC(=O)c1ccncc1)Nc1ccc([N+](=O)[O-])cc1	0	.	-23	2	-6	.	.
S=c1[nH]nc(-c2ccco2)n1N=Cc1cccc(Cl)c1Cl	.	4	.	.	.	.	.
Nc1ccc2c(c1)-c1ccc(F)cc1C2=O	1	.	-8	82*	10	49*	27
CCCc1nc2ccccc2c(=O)n1N=Cc1ccc(O)cc1O	.	1	.	.	.	.	.
COC(=O)NN=Cc1cccc(OC(=O)c2cccs2)c1	.	5	.	.	.	.	.
COc1ccc(OC)c(/C=C2\SC(=S)N(N3CCOCC3)C2=O)c1	-8	3	-1	39*	2	3	0
